According to ChEMBL document CHEMBL3112572, “Substituted 4-phenyl-2-aminoimidazoles and 4-phenyl-4,5-dihydro-2-aminoimidazoles as voltage-gated sodium channel modulators” (Eur J Med Chem, 2014):
pIC50: −log10 of the molar value.

Columns and labels:
[1] = molecular target: T1, Sodium channel protein type 4 subunit alpha (Homo sapiens, UniProt P35499); test: Modulation of human Nav1.4 in open-inactivated state assessed as inhibition of inward current after 4 mins by whole-cell electrophysiology
Method in brief: (§1)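 Cells dissociated with trypsin-EDTA are kept in serum-free medium and recorded by QPatch HT whole-cell clamp with a high-frequency, pathophysiological protocol. The open-inactivated test pulse depolarizes from about -70 mV. After 4 min of vehicle (0.1% DMSO), 0.3–10 µM is added cumulatively, 4 min per level. Percent inhibition of peak inward current uses the mean of the last three sweeps against vehicle. IC50 is fitted by a constrained 4-parameter logistic, mean ± SD of ≥3 experiments.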

[2] = molecular target: T2, Sodium channel protein type 3 subunit alpha (Homo sapiens, UniProt Q9NY46); test: Modulation of human Nav1.3 in open-inactivated state assessed as inhibition of inward current after 4 mins by whole-cell electrophysiology
[3] = molecular target: T3, Sodium channel protein type 9 subunit alpha (Homo sapiens, UniProt Q15858); test: Modulation of human Nav1.7 in closed state assessed as inhibition of inward current after 4 mins by whole-cell electrophysiology
T3 sequence (Q15858 whole entry): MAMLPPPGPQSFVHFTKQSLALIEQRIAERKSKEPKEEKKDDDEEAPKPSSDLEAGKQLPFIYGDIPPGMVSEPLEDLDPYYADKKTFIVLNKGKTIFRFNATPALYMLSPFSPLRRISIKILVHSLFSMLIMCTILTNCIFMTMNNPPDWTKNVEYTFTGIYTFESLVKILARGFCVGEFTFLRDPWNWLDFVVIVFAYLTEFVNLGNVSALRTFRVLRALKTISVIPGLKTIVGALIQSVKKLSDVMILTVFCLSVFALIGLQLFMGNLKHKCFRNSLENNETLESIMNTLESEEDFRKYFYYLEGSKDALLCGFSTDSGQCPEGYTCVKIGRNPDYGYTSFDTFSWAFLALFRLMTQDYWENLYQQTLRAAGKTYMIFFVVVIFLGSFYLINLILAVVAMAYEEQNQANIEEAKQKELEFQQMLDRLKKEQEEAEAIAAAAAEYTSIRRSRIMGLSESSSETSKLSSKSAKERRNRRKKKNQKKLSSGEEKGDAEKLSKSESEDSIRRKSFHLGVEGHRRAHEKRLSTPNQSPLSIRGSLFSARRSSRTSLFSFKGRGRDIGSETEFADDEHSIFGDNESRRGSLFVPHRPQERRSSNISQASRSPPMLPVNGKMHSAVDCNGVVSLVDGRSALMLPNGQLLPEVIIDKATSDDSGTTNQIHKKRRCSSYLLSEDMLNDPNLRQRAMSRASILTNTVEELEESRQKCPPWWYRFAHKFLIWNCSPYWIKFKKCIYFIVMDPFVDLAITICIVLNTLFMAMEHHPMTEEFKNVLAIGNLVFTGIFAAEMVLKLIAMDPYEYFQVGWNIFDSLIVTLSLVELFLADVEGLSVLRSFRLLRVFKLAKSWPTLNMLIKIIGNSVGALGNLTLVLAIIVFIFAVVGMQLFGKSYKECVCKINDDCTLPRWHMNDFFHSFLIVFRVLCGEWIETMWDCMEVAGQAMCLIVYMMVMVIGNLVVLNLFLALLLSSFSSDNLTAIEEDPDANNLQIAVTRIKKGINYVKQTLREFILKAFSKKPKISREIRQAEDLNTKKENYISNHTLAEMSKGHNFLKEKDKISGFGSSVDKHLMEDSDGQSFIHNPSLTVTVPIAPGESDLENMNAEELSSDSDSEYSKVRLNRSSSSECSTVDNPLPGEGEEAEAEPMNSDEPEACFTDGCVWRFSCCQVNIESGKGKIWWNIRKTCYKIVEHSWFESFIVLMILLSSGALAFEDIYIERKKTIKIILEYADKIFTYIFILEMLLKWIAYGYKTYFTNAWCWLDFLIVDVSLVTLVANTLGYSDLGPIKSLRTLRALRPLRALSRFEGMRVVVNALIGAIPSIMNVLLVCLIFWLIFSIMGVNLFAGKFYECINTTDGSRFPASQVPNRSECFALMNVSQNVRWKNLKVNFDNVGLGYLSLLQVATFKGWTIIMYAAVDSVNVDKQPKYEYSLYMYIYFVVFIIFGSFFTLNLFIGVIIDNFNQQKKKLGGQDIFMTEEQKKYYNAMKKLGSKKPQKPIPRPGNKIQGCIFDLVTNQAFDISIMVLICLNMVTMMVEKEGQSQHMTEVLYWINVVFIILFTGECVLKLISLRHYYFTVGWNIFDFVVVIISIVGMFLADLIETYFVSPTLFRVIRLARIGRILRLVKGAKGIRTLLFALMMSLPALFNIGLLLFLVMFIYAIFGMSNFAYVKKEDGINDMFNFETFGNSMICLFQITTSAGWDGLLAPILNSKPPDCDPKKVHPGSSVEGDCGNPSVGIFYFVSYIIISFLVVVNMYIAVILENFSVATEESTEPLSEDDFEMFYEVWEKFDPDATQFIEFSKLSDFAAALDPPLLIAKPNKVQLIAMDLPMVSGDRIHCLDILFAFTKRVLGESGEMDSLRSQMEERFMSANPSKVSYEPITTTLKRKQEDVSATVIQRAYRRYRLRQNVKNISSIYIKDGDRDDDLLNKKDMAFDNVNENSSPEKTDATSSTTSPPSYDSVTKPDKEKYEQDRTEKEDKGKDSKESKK
Method in brief: (§2)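 Automated whole-cell patch clamp (QPatch HT) on trypsin-EDTA-dissociated cells held in serum-free medium. Closed-state test pulse depolarizes from -100 mV. 0.1% DMSO vehicle for 4 min is followed by four cumulative bolus concentrations (0.3–10 µM, 0.1% DMSO final), each incubated 4 min. Peak inward current from the last three sweeps is compared with vehicle, and IC50 comes from a 4-parameter logistic fit constrained 0–100%, n≥3.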

[4] = molecular target: T2, Sodium channel protein type 3 subunit alpha; test: Modulation of human Nav1.3 in closed state assessed as inhibition of inward current after 4 mins by whole-cell electrophysiology; method in brief: as §2
[5] = molecular target: T3, Sodium channel protein type 9 subunit alpha; test: Modulation of human Nav1.7 in open-inactivated state assessed as inhibition of inward current after 4 mins by whole-cell electrophysiology; method in brief: as §1
[6] = molecular target: T1, Sodium channel protein type 4 subunit alpha; test: Modulation of human Nav1.4 in closed state assessed as inhibition of inward current after 4 mins by whole-cell electrophysiology; method in brief: as §2

T1 sequence (P35499 whole entry): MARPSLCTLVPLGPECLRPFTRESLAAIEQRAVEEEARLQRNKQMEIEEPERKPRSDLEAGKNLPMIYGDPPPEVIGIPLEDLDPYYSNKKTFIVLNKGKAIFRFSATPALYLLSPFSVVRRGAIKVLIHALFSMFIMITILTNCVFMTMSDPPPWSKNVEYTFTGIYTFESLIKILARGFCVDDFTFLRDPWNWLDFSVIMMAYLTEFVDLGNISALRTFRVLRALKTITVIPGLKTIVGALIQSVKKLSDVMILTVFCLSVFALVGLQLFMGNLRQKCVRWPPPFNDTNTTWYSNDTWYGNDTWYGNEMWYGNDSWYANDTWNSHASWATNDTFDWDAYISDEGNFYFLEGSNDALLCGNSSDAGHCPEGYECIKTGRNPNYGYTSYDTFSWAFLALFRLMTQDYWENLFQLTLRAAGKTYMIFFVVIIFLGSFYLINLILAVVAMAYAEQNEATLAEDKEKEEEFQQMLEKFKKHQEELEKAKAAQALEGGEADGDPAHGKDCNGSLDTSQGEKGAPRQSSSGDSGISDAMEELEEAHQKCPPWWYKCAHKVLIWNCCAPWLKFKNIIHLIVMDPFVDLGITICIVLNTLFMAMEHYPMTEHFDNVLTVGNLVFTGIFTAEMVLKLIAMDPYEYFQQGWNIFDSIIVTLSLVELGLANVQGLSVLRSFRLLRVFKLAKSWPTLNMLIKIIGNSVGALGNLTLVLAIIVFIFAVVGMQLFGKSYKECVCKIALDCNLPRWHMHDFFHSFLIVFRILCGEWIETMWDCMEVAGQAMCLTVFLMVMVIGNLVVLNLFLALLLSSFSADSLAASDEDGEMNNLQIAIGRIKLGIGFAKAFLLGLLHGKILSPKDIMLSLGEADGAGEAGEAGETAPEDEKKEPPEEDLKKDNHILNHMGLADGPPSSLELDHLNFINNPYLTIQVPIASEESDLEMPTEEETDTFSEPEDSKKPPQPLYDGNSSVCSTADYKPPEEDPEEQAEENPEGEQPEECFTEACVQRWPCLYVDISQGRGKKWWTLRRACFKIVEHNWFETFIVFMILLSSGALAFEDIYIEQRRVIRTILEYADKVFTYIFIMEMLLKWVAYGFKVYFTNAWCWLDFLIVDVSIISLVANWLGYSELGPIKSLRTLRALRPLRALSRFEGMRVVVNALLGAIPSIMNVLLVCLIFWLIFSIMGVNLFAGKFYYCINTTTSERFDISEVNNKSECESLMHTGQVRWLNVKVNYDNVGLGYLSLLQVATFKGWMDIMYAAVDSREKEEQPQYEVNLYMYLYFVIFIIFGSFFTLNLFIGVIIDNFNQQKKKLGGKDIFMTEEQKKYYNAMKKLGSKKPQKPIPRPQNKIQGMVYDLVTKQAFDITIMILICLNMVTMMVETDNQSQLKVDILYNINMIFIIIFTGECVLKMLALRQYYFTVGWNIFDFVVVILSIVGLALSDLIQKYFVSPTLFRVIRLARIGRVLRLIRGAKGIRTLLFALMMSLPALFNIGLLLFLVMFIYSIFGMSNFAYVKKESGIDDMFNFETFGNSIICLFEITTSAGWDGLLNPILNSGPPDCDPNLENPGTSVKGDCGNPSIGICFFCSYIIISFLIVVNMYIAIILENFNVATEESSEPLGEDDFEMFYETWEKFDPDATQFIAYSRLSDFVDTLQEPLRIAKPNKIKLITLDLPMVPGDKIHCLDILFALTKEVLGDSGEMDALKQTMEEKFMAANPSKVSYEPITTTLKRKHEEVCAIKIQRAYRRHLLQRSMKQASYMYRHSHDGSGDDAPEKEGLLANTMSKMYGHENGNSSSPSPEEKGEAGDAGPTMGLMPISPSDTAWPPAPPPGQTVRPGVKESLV

Structure (SMILES)	pIC50 [1]	pIC50 [2]	pIC50 [3]	pIC50 [4]	pIC50 [5]	pIC50 [6]
CC(C)(C)OC(=O)n1cc(-c2ccc(NC(=O)c3ccco3)cc2)nc1N	< 4.52	4.57	< 4.52	< 4.52	4.66	< 4.52
Nc1nc(-c2ccc(NC(=O)[C@@H]3CCCN3)cc2)c[nH]1	< 4.52	4.89	< 4.52	< 4.52	< 4.52	< 4.52
Nc1nc(-c2cccc(NC(=O)c3cc[nH]c3)c2)c[nH]1	4.82	4.92	< 4.52	< 4.52	< 4.52	< 4.52
CNc1nc(-c2cccc(NC(=O)c3cc4ccccc4[nH]3)c2)c[nH]1	< 4.52	< 4.52	< 4.52	< 4.52	< 4.52	< 4.52
CC(C)(C)OC(=O)n1cc(-c2ccc(NC(=O)[C@@H]3CCCN3)cc2)nc1N	< 4.52	4.60	< 4.52	< 4.52	4.72	< 4.52
Nc1nc(-c2ccc(NC(=O)c3ccc[nH]3)cc2)c[nH]1	< 4.52	< 4.52	< 4.52	< 4.52	4.57	< 4.52
CNc1nc(-c2cccc(NC(=O)c3ccco3)c2)cn1C(=O)OC(C)(C)C	< 4.52	< 4.52	< 4.52	< 4.52	4.59	< 4.52
CC(C)(C)OC(=O)n1cc(-c2cccc(NC(=O)c3cc[nH]c3)c2)nc1N	< 4.52	4.64	< 4.52	< 4.52	< 4.52	< 4.52
CC(C)(C)OC(=O)n1cc(-c2ccc(NC(=O)c3ccc[nH]3)cc2)nc1N	< 4.52	< 4.52	< 4.52	< 4.52	< 4.52	< 4.52
CC(C)(C)OC(=O)n1cc(-c2cccc(NC(=O)c3c[nH]c4ccccc34)c2)nc1N	4.59	4.57	< 4.52	< 4.52	< 4.52	< 4.52
Nc1nc(-c2cccc(NC(=O)c3ccc[nH]3)c2)c[nH]1	< 4.52	< 4.52	< 4.52	< 4.52	< 4.52	< 4.52
CC(C)(C)OC(=O)n1cc(-c2ccc(NC(=O)c3cc4ccccc4[nH]3)cc2)nc1N	4.55	4.66	< 4.52	< 4.52	< 4.52	< 4.52
CCN(CC)CC(=O)Nc1c(C)cccc1C [LIDOCAINE]	5.70	4.98				
CC(C)(C)OC(=O)n1cc(-c2cccc(NC(=O)[C@H]3CCCN3)c2)nc1N	< 4.52	< 4.52	< 4.52	< 4.52	4.54	< 4.52
CC(C)(C)OC(=O)n1cc(-c2cccc(NC(=O)c3ccc[nH]3)c2)nc1N	4.60	4.60	< 4.52	< 4.52	< 4.52	< 4.52
Nc1nc(-c2ccc(NC(=O)c3cc4ccccc4[nH]3)cc2)c[nH]1	< 4.52	< 4.52	< 4.52	< 4.52	< 4.52	< 4.52
CC(C)(C)OC(=O)n1cc(-c2cccc(NC(=O)c3cc4ccccc4[nH]3)c2)nc1N	< 4.52	4.59	< 4.52	< 4.52	< 4.52	< 4.52
CNc1nc(-c2cccc(NC(=O)c3cc4ccccc4[nH]3)c2)cn1C(=O)OC(C)(C)C	< 4.52	< 4.52	< 4.52	< 4.52	< 4.52	< 4.52
Nc1nc(-c2cccc(NC(=O)c3cc4ccccc4[nH]3)c2)c[nH]1	< 4.52	< 4.52	< 4.52	< 4.52	< 4.52	< 4.52
Nc1nc(-c2cccc(NC(=O)c3c[nH]c4ccccc34)c2)c[nH]1	4.85	4.92	< 4.52	< 4.52	4.59	< 4.52
CC(C)(C)OC(=O)n1cc(-c2ccc(NC(=O)[C@H]3CCCN3)cc2)nc1N	< 4.52	< 4.52	< 4.52	< 4.52	< 4.52	< 4.52
Nc1nc(-c2cccc(NC(=O)c3ccc[nH]3)c2)cn1C(=O)c1ccc[nH]1	< 4.52	4.60	< 4.52	< 4.52	4.72	< 4.52
